Where a chain is given by its changes, count along the chain named. The source made the active and inactive calls. The calls are words filed in the database; no cut-off is given here.
Experiments:
[1] = molecular target: T1, Retinoic acid receptor RXR-alpha (Homo sapiens) (UniProt P19793); test: Antagonist activity against Myc-tagged RXRalpha ligand binding domain (unknown origin) expressed in human MCF7 cells assessed as inhibition of 9-cis-RA-induced receptor transactivation after 18 hrs by luciferase reporter gene based mammalian one-hybrid assay; format: cell-based
T1 sequence (whole entry): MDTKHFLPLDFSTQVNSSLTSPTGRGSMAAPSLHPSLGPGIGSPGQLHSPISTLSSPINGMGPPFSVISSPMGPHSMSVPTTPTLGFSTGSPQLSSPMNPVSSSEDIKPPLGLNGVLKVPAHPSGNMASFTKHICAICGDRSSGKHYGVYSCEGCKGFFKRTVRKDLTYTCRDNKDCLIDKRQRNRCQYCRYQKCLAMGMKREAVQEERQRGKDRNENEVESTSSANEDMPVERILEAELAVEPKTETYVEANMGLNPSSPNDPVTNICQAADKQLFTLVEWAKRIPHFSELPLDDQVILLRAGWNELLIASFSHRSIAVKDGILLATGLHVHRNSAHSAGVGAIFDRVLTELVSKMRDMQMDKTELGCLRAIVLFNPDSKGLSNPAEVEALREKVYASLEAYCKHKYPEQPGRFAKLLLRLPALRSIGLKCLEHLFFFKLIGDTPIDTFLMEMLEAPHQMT
How it was run: (§1)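 MCF-7 cells co-transfected with pG5-Luc reporter and pBind-RXRα-LBD. […] Read-out was dual-luciferase, with firefly normalized to Renilla for transfection efficiency. Single-concentration tests used 10 μM. Mean ± SD.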

[2] = molecular target: T1, Retinoic acid receptor RXR-alpha (Homo sapiens); test: Antagonist activity against Myc-tagged RXRalpha ligand binding domain (unknown origin) expressed in human MCF7 cells assessed as inhibition of 9-cis-RA-induced receptor transactivation at 10 uM after 18 hrs by luciferase reporter gene based mammalian one-hybrid assay; format: cell-based; how it was run: as §1
[3] = system: T2, Retinoic acid receptor RXR-alpha (Homo sapiens), P19793 [V298S]; test: Antagonist activity against RXRalpha V298S mutant (unknown origin) expressed in human HEK293T cells assessed as inhibition of 9-cis-RA-induced receptor transactivation at 1 uM after 18 hrs by luciferase reporter gene based mammalian one-hybrid assay; format: cell-based; conditions: HEK-293T
T2 sequence (whole entry): T1 sequence (whole entry) with V298S
How it was run: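 The pG5-Luc reporter was cotransfected with pBind-RXRα/V298S (Gal4-fusion construct) into HEK-293T cells. Cells were then exposed to the indicated compounds for 18 h, and luciferase reporter activity was measured.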

[4] = system: T3, Retinoic acid receptor RXR-alpha (Homo sapiens), P19793 [F313A]; conditions: HEK-293T, 1 uM
T3 sequence (whole entry): T1 sequence (whole entry) with F313A

[5] = system: T4, Retinoic acid receptor RXR-alpha (Homo sapiens), P19793 [C432W]; conditions: HEK-293T, 1 uM
T4 sequence (whole entry): T1 sequence (whole entry) with C432W

[6] = system: T5, Retinoic acid receptor RXR-alpha (Homo sapiens), P19793 [A272W]; conditions: HEK-293T, 1 uM
T5 sequence (whole entry): T1 sequence (whole entry) with A272W

Row | inhibition [1] | inhibition [2] | Compound | inhibition [3] | inhibition [4] | inhibition [5] | inhibition [6]
1 | Dose-dependent effect | Active | CCC(Sc1nc2ccccc2s1)C(=O)N/N=C/c1c(O)ccc2ccccc12 (configuration not stated) | – | – | – | –
2 | – | – | CCCCCOc1cc2c(cc1-c1cc(/C=C/C(=O)O)ccc1O)C(C)(C)CCC2(C)C | Active | – | – | –
3 | – | – | CCCOc1cc2c(cc1C(=C1CC1)c1ccc(C(=O)O)cc1)C(C)(C)CCC2(C)C | Active | Active | inactive | inactive
